Several values for one entry are separate records, joined by “and”; a condition that tells them apart may be missing. Equal entries are not always repeated. Where two headings read alike, the source gives them in different places.
Columns and labels:
[1] = system: Ca^2+- and ATP-sensitive nonselective cation channels (CA-NSCs); conditions: read-out: [Ca2+]i required for half-maximal activation; freshly excised channels; ref Csanády and Adam-Vizi, 2003; cited from earlier work
[2] = system: Ca^2+- and ATP-sensitive nonselective cation channels (CA-NSCs); type: biochemical, rat
How it was run: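 Inside-out patches from rat brain capillary endothelial cells, cultured 5–6 d, at 25°C. Pipette: 140 mM NaCl, 30 μM benzamil, pH 7.4. Bath: 140 mM KCl or NMDG-Cl, pH 7.1, plus 1 mM CaCl2. i(V) is recorded ± 70 μM DV. KCl data get linear fits; NMDG data get GHK fits with asymptotic negative-potential slope. Currents at −40 mV ± 1 mM nucleotide are normalized to in-patch control and Hill-fitted.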

[3] = Decay of decavanadate in bath solution measured by photometry; type: physicochemical; conditions: pH = 7.1, T = 25°C
How it was run: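 DV stock is 50 mM Na3VO4 brought to pH 2.0, kept at +4°C, used within 24 h and diluted into bath under 90 min before use. Spectra of 1 mM Na3VO4 in bath (pH 7.1, 25°C) are taken 0–8 h after preparation against a boiled same-composition blank. DV is tracked as peak absorbance at ~390 nm, and the decay is single-exponential fitted.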

[4] = system: Ca^2+- and ATP-sensitive nonselective cation channels (CA-NSCs); assay: Excised inside-out patch recording of CA-NSC channel gating; type: biochemical, rat
[5] = 70 μM DV, NaCl pipette, KCl bath

SMILES | EC50 [1] [nM] | Increase of single-channel (slope) conductance relative to control [2, 5] | Reversal potential [2, 5] [mV] | Slope conductance [2, 5] [pS] | Asymptotic conductance at negative potentials ([2]; 70 μM DV, NaCl pipette, NMDG-Cl bath, n = 3) [pS] | K1/2 for conductance relative to K1/2 for stimulation of gating ([2]; higher) [fold] | EC50 ([2]; read-out: K1/2 for stimulation of single-channel conductance, no nucleotides (control), −40 mV) [nM] | Time constant of decay in bath solution [3] [h] | Increase of K1/2 for stimulation of Po caused by nucleotide ([4]; 1 mM ADP vs control) [×] | Increase of K1/2 for stimulation of Po caused by nucleotide ([4]; 1 mM AMP vs control) [×] | Increase of K1/2 for stimulation of Po caused by nucleotide ([4]; 1 mM ATP vs control) [×] | EC50 ([4]; read-out: K1/2 for stimulation of Po, 1 mM Ca2+ i, −40 mV, no nucleotides) [nM]
[Ca+2] [Ca^2+] | ~20000 | – | – | – | – | – | – | – | – | – | – | –
[O]=[V]([O-])([O-])[O][V]1(=[O])[O][V]2(=[O])[O][V](=[O])([O][V](=[O])([O-])[O-])[O][V](=[O])([O]2)[O][V]2(=[O])[O][V](=[O])([O][V](=[O])([O-])[O-])[O][V](=[O])([O]1)[O]2 (stereo not drawn) [DV, decavanadate] | – | 34 ± 2% and ~30% | −1 ± 2 | 42 ± 3 | 36 ± 0.5 | ~20 | 1700 ± 300 | ~4 | ~80 | ~270 | ~35 | 90

— PMC2234573 (The Journal of General Physiology, 2004)
